Measurements from ChEMBL document CHEMBL1268933, “Discovery of a vorapaxar analog with increased aqueous solubility” (Bioorg Med Chem Lett, 2010).
≈ marks a conversion by molar mass, not a printed value. Calls of active or inactive are those of the source. The rule behind the calls is not given here.

How the values were obtained:
[1] = Kinetic solubility of the compound; assay type: physicochemical
In short: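 Kinetic solubility: DMSO serial dilutions added to 10 mM phosphate buffer pH 7.4, equilibrated 30 min at room temperature; precipitate detected by nephelometry; solubility taken as highest concentration not scattering light.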

[2] = target: T1, Proteinase-activated receptor 1 (Homo sapiens, UniProt P25116); experiment: Displacement of high affinity TRAP form human platelet PAR1
T1 sequence (P25116 whole entry): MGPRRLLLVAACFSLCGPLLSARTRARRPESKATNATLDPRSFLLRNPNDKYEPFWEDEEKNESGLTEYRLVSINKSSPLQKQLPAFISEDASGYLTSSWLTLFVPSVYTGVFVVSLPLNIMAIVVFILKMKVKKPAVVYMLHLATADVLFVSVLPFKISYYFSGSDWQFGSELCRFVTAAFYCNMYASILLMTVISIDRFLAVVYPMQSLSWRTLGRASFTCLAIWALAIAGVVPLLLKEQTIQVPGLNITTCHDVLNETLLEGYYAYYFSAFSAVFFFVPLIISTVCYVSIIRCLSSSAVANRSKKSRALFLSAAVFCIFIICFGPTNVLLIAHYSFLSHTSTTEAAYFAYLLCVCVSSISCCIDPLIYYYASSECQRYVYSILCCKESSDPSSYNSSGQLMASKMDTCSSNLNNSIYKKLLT
In short: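 Radioligand binding using human platelet membranes as PAR-1 source and tritiated haTRAP as radioligand; run in duplicate, compounds of high interest repeated n≥5 (SD 20%); Ki reported.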

[3] = Cmax in rat; assay type: ADME, organism-based; conditions: in vivo
In short: (§1)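 High-throughput format rat pharmacokinetic screen; plasma AUC and Cmax determined.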

[4] = AUC in rat; assay type: ADME, organism-based; conditions: plasma; in short: as §1
[5] = test system: Platelet; experiment: Ex-vivo inhibition of PAR1-mediated aggregation of high affinity TRAP-stimulated cynomolgus monkey platelet at 0.1 mg/kg, po administered as single dose measured up to 6 hrs; assay type: functional, organism-based; design: dose 0.1 mg/kg; conditions: Macaca fascicularis
In short: (§2)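 Cynomolgus monkeys (n = 3) given single oral dose of 0.1 or 0.3 mg/kg; ex vivo haTRAP-induced platelet aggregation measured at time points out to 24 h.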

[6] = target: Cytochrome P450 2C9 (Homo sapiens, UniProt P11712); experiment: Inhibition of CYP2C9; assay type: ADME
In short: (§3)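 CYP3A4, CYP2D6, CYP2C9 and CYP2C19 inhibition tested under both co-incubation and pre-incubation conditions; IC50 determined.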

[7] = Cmax in monkey at 1 mg/kg, po; assay type: ADME, organism-based, Macaca mulatta; design: dose 1 mg/kg, route oral; conditions: rhesus monkey, in vivo
[8] = Permeability across human Caco-2 cell membrane; assay type: ADME, cell-based; conditions: read-out: permeability
[9] = test system: Platelet; experiment: Ex-vivo inhibition of PAR1-mediated aggregation of high affinity TRAP-stimulated cynomolgus monkey platelet at 0.1 mg/kg, po administered as single dose measured after 24 hrs; assay type: functional; conditions: Macaca fascicularis; in short: as §2
[10] = Tmax in monkey at 1 mg/kg, po; assay type: ADME, organism-based, Macaca mulatta; design: dose 1 mg/kg, route oral; conditions: rhesus monkey, in vivo
[11] = target: T2, PXR (nuclear receptor subfamily 1 group I member 2) (Homo sapiens, UniProt O75469); experiment: Induction of human PXR at 10 uM
T2 sequence (O75469 whole entry): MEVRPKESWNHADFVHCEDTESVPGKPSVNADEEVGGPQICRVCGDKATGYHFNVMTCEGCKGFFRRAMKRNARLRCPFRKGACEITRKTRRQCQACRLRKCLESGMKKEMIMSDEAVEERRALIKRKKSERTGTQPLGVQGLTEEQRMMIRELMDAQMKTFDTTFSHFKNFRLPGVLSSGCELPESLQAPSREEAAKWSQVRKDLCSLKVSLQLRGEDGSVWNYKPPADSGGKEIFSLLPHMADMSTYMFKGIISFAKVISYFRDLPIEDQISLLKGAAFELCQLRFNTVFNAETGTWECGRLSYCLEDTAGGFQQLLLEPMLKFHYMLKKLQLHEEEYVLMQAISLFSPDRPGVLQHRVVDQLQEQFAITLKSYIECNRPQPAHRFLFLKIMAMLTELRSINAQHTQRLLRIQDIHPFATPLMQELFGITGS

[12] = Cmax in monkey at 0.1 mg/kg, po; assay type: ADME, organism-based, Macaca mulatta; design: dose 0.1 mg/kg, route oral; conditions: rhesus monkey, in vivo
[13] = target: Cytochrome P450 2D6 (Homo sapiens, UniProt P10635); experiment: Inhibition of CYP2D6; assay type: ADME; in short: as §3
[14] = Tmax in monkey at 0.1 mg/kg, po; assay type: ADME, organism-based, Macaca mulatta; design: dose 0.1 mg/kg, route oral; conditions: rhesus monkey, in vivo
[15] = target: Cytochrome P450 2C19 (Homo sapiens, UniProt P33261); experiment: Inhibition of CYP2C19; assay type: ADME; in short: as §3
[16] = test system: Platelet; experiment: Ex-vivo inhibition of PAR1-mediated aggregation of high affinity TRAP-stimulated cynomolgus monkey platelet at 0.3 mg/kg, po administered as single dose measured after 24 hrs; assay type: functional, organism-based; design: dose 0.3 mg/kg; conditions: Macaca fascicularis; in short: as §2
[17] = AUC (0 to 24 hrs) in monkey at 1 mg/kg, po; assay type: ADME, organism-based, Macaca mulatta; design: time < 24 hr, dose 1 mg/kg, route oral; conditions: rhesus monkey, plasma
[18] = AUC (0 to 24 hrs) in monkey at 0.1 mg/kg, po; assay type: ADME, organism-based, Macaca mulatta; design: time < 24 hr, dose 0.1 mg/kg, route oral; conditions: rhesus monkey, plasma
[19] = Equilibrium solubility of the compound after 24 hrs; assay type: physicochemical
[20] = target: Cytochrome P450 3A4 (Homo sapiens, UniProt P08684); experiment: Inhibition of CYP3A4; assay type: ADME; in short: as §3
[21] = test system: Rhesus monkey; experiment: Antithrombotic activity in monkey Folts model; assay type: functional, organism-based; conditions: Macaca mulatta
In short: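 Folts thrombosis model in anesthetized monkeys; escalating doses given intravenously in sequence to the same animal, alone or with ADP antagonist cangrelor; inhibition of cyclic flow reductions monitored.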

Sequence of Cytochrome P450 3A4 (P08684 whole entry): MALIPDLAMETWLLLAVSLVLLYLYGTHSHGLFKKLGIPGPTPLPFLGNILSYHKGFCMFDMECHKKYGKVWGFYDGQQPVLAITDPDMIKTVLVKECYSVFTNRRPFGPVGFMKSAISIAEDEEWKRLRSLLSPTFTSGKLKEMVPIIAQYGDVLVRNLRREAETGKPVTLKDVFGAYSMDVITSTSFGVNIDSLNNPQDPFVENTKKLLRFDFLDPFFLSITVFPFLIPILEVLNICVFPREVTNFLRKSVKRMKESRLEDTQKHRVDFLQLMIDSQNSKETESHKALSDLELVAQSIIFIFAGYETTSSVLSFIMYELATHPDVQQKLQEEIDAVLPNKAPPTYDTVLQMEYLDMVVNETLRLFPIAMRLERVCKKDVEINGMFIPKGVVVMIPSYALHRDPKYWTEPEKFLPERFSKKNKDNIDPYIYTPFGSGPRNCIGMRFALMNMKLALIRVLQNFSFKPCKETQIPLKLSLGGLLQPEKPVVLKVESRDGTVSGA
Sequence of Cytochrome P450 2C19 (P33261 whole entry): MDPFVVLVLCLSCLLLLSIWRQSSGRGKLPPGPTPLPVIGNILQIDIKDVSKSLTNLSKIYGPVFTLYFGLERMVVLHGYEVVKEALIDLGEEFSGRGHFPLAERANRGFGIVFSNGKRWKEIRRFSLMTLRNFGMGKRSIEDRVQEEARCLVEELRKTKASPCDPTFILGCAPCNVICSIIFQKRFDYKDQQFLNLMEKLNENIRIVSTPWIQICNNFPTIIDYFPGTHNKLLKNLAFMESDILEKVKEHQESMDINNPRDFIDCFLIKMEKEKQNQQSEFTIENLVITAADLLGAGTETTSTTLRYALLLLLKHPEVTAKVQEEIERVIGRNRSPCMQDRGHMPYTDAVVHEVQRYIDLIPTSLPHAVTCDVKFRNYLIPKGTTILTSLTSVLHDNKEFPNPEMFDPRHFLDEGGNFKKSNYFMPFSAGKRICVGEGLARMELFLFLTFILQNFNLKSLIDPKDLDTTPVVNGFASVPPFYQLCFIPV
Sequence of Cytochrome P450 2D6 (P10635 whole entry): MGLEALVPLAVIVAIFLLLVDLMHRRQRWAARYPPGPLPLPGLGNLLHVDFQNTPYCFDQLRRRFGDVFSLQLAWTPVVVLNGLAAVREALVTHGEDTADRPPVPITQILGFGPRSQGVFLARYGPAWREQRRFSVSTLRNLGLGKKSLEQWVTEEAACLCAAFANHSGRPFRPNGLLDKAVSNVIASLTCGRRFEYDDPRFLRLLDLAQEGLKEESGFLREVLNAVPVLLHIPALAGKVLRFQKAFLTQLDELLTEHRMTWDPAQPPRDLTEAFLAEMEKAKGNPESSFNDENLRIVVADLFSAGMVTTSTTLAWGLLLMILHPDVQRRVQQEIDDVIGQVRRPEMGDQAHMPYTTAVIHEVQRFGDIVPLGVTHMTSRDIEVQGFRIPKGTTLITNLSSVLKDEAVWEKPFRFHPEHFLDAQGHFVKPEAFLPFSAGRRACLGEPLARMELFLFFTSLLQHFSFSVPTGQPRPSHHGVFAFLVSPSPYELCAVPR
Sequence of Cytochrome P450 2C9 (P11712 whole entry): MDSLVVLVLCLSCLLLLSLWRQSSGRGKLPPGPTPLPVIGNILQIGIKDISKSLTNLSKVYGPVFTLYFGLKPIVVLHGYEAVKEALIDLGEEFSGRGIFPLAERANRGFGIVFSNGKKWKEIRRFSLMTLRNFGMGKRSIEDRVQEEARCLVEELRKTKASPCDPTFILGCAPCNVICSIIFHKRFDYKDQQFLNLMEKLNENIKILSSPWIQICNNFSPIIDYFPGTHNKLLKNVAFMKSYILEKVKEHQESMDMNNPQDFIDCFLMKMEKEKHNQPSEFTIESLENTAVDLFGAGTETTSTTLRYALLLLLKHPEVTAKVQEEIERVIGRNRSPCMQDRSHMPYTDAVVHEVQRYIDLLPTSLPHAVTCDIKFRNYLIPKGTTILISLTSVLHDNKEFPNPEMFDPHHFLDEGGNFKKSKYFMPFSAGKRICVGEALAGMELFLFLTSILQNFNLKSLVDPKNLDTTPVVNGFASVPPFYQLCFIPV

Row | solubility kinetic [1] [µM] | Ki [2] [nM] | Cmax [3] [ng/mL] | AUC [4] [ng·h/mL] | SMILES | other results
1 | 12 (≈ 5.57 µg/mL) | 61 | – | – | CCOC(=O)N[C@@H]1CC[C@@H]2[C@@H](C1)C[C@H]1C(=O)O[C@H](C)[C@H]1[C@H]2/C=C/c1ccc(-c2ccoc2)cn1 | –
2 | 12 (≈ 6 µg/mL) | 15 | 1570 | 5220 | CCOC(=O)N[C@@H]1CC[C@@H]2[C@@H](C1)C[C@H]1C(=O)O[C@H](C)[C@H]1[C@H]2/C=C/c1ccc(-c2ccccc2C#N)cn1 | –
3 | – | 240 | – | – | CCOC(=O)N[C@@H]1CC[C@@H]2[C@@H](C1)C[C@H]1C(=O)O[C@H](C)[C@H]1[C@H]2/C=C/c1ccc(-c2cccnc2)cn1 | –
4 | 75 (≈ 35.7 µg/mL) | 19 | 3070 | 10100 | CCOC(=O)N[C@@H]1CC[C@@H]2[C@@H](C1)C[C@H]1C(=O)O[C@H](C)[C@H]1[C@H]2/C=C/c1ccc(-c2ccccn2)cn1 | inhibition [5]: Active; IC50 [6]: > 30000 nM; Cmax [7]: 236 ng/mL; Papp [8]: 28.3 ×10⁻⁶ cm/s; inhibition in vivo at 0.1 mg/kg [9]: 70%; Tmax [10]: 30 min; induction at 10 µM [11]: 0.13%; Cmax [12]: 16 ng/mL; IC50 [13]: > 30000 nM; Tmax [14]: 60 min; IC50 [15]: > 30000 nM; inhibition [16]: Active; AUC(0-t) at 24 h [17]: 2520 ng·h/mL; AUC(0-t) at 24 h [18]: 50 ng·h/mL; solubility thermodynamic at 24 h [19]: 67 µM (≈ 31.9 µg/mL); IC50 [20]: > 30000 nM; Activity [21]: Dose-dependent effect
5 | – | 144 | – | – | CCOC(=O)N[C@@H]1CC[C@@H]2[C@@H](C1)C[C@H]1C(=O)O[C@H](C)[C@H]1[C@H]2/C=C/c1ccc(-c2cc(C)ccn2)cn1 | –
6 | – | 250 | – | – | CCOC(=O)N[C@@H]1CC[C@@H]2[C@@H](C1)C[C@H]1C(=O)O[C@H](C)[C@H]1[C@H]2/C=C/c1ccc(-c2ccncc2)cn1 | –
7 | < 5 | 8 | 974 | 3060 | CCOC(=O)N[C@@H]1CC[C@@H]2[C@@H](C1)C[C@H]1C(=O)O[C@H](C)[C@H]1[C@H]2/C=C/c1ccc(-c2cccc(F)c2)cn1 [VORAPAXAR] | solubility thermodynamic at 24 h [19]: 2.8 µM (≈ 1.38 µg/mL)
8 | < 5 | 12 | 368 | 319 | CCOC(=O)N[C@@H]1CC[C@@H]2[C@@H](C1)C[C@H]1C(=O)O[C@H](C)[C@H]1[C@H]2/C=C/c1ccc(-c2cccc(OC)c2)cn1 | –
9 | – | 75 | – | – | CCOC(=O)N[C@@H]1CC[C@@H]2[C@@H](C1)C[C@H]1C(=O)O[C@H](C)[C@H]1[C@H]2/C=C/c1ccc(-c2nccs2)cn1 | –
10 | – | 42 | – | – | CCOC(=O)N[C@@H]1CC[C@@H]2[C@@H](C1)C[C@H]1C(=O)O[C@H](C)[C@H]1[C@H]2/C=C/c1ccc(-c2ccc(C)cn2)cn1 | –
11 | – | 337 | – | – | CCOC(=O)N[C@@H]1CC[C@@H]2[C@@H](C1)C[C@H]1C(=O)O[C@H](C)[C@H]1[C@H]2/C=C/c1ccc(-c2cncnc2)cn1 | –
